# Test results reported in PMC9157583 (Alzheimer's & Dementia : Translational Research & Clinical …, 2022).
# Values joined by “and” are separate entries in the source; they are usually repeats but may differ in a detail not shown here. Equal values may be shown once. Read-outs that look alike come from different tables or passages of the source.
# What was measured:
# [1] = for AUC / Cmax / Tmax: human, in vivo, po; for AUC: AUC0‐4, CSF
# [2] = tested on: Abl/SRC; details: cited from earlier work
# [3] = tested on: alpha‐synuclein oligomer; assay: Oligomeric alpha‐synuclein ELISA in CSF and plasma; format: in vivo, human; details: CSF or plasma, bosutinib vs placebo
# Procedure, shortened: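 Oligomeric alpha-synuclein in CSF and plasma was quantified with a commercial quantitative ELISA kit per the manufacturer's protocol. Samples were drawn at baseline and week 12 from DLB participants on oral test compound 100 mg daily or matching placebo, 1–4 h after dosing and ~2 h after the last levodopa dose.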
# [4] = open label study, 12 months; cited from earlier work
# [5] = tested on: Aβ40, Aβ42, total tau, p‐tau 181; assay: Aβ40, Aβ42, total tau, and p‐tau 181 ELISA in CSF and plasma; format: in vivo, human; details: CSF or plasma, bosutinib vs placebo
# Procedure, shortened: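 Plasma (10 mL blood) and lumbar-puncture CSF (~15 mL) were taken at baseline and at week 12 from DLB participants randomized 1:1 to oral test compound 100 mg daily or placebo. Sampling was 1–4 h post-dose, ~2 h after the last levodopa dose. Aβ40, Aβ42, total tau and p-tau181 were measured by Milliplex ELISA, with CSF and plasma run in parallel using the same reagents.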
# [6] = tested on: dopamine metabolites DOPAC and HVA; assay: Quantification of dopamine metabolites DOPAC and HVA; format: in vivo, human; details: bosutinib 100 mg compared to placebo, 12 weeks
# Procedure, shortened: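 CSF DOPAC and HVA were derivatized with benzoyl chloride and quantified by UHPLC-MS/MS. CSF was obtained by lumbar puncture at baseline and week 12, 1–4 h after oral test compound 100 mg daily or placebo and ~2 h after the last levodopa dose. Values were given as mean ± SD, with one-sided tests at 5% type I error and 90% CI.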
# [7] = cited from earlier work
# [8] = tested on: individuals with dementia with Lewy bodies; format: in vivo, human; details: bosutinib 100 mg once daily, 12 weeks
# [9] = tested on: alpha‐synuclein; assay: Total alpha‐synuclein ELISA in CSF and plasma; format: in vivo, human; details: bosutinib 100 mg compared to placebo, 12 weeks
# Procedure, shortened: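 Total alpha-synuclein in CSF and plasma was measured by solid-phase sandwich ELISA per the kit protocol, and the CSF/plasma ratio was calculated from the two levels. Samples were taken at baseline and week 12 from DLB participants given oral test compound 100 mg daily or placebo. Changes were compared within groups by one-tailed paired Wilcoxon test and between groups by one-tailed Welch t-test.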
# [10] = molecular target: Src (Homo sapiens, UniProt P12931); assay: Phospho‐Src; format: in vivo; details: bosutinib 100 mg compared to placebo, 12 weeks
# Sequence of Src (P12931 whole entry): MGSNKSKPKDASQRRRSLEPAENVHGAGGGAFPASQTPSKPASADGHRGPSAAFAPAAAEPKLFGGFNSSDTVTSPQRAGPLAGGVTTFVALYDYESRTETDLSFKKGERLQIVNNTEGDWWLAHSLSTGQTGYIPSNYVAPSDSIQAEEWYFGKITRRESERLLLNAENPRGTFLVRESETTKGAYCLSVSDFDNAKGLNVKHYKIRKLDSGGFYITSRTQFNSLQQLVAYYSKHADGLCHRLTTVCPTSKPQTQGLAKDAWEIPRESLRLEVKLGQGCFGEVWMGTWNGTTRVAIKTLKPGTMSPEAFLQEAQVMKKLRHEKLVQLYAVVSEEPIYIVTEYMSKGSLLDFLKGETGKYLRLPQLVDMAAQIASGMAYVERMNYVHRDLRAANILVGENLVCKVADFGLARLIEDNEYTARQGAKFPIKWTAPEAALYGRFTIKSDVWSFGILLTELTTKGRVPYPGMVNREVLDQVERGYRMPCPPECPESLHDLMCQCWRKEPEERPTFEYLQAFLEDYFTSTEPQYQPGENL
# Procedure, shortened: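 Phospho-Src was assayed with a PathScan sandwich ELISA. CSF or plasma was added to wells coated with rabbit polyclonal antibody that captures Src phosphorylated at Tyr416. Samples came from DLB participants at baseline and after 12 weeks of oral test compound 100 mg daily or placebo. Within-group changes used a one-tailed paired Wilcoxon test; between-group changes used a one-tailed Welch-corrected unpaired t-test.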
# [11] = Pharmacokinetics: bosutinib concentration in plasma of DLB participants; format: in vivo, human; details: for Tmax / AUC / Cmax: human; for AUC: AUC0‐4, plasma
# [12] = tested on: individuals with dementia with Lewy bodies; assay: Exploratory clinical assessments; format: in vivo, human; details: change 12 week‐ baseline, bosutinib 100 mg vs. placebo; interval in brackets
# [13] = CSF, 100 mg, 12 weeks vs single dose
# [14] = 100 mg, CSF, multiple oral doses 100 mg once daily, 12 weeks
# [15] = 100 mg, CSF, single oral dose 100 mg
# [16] = 200 mg, CSF, single oral dose 200 mg
# [17] = plasma, single oral dose 500 mg, normal individuals, n = 6
# [18] = 100 mg, 12 weeks vs single dose
smiles,measurement,setting,value
"COc1cc(Nc2c(C#N)cnc3cc(OCCCN4CCN(C)CC4)c(OC)cc23)c(Cl)cc1Cl [Bosutinib, Bosutinib monohydrate]","Increase of CSF exposure (AUC0‐4), multiple doses compared to a single dose",[1]; [13],10 fold
same,"Increase of CSF level (Cmax), multiple doses compared to a single dose",[1]; [13],9 fold
same,AUC,"[1]; 100 mg, multiple oral doses 100 mg once daily, 12 weeks",1.15 ng·h/mL and 0.00216 µM·h
same,AUC,"[1]; 100 mg, single oral dose 100 mg",0.14 ng·h/mL and 0.00026 µM·h
same,Cmax,[1]; [14],0.94 ± 0.32 nM
same,Cmax,"[1]; 100 mg, CSF, multiple oral doses 100 mg once daily, 12 weeks, n = 13",0.5 ± 0.17 ng/mL
same,Cmax,[1]; [15],0.11 ± 0.08 nM
same,Cmax,"[1]; 100 mg, CSF, single oral dose 100 mg, n = 9",0.06 ± 0.04 ng/mL
same,Tmax,[1]; [14],3 h
same,Tmax,[1]; [15],2 h
same,AUC,"[1]; 200 mg, single oral dose 200 mg",0.24 ng·h/mL and 0.00044 µM·h
same,Cmax,[1]; [16],0.25 ± 0.09 nM
same,Cmax,"[1]; 200 mg, CSF, single oral dose 200 mg, n = 9",0.13 ± 0.06 ng/mL
same,Tmax,[1]; [16],4 h
same,IC50,[2],1.2 nM
same,Oligomeric alpha‐synuclein,[3],no differences
same,Repeatable Battery for the Assessment of Neuropsychological Status (RBANS),[4],less decline
same,Aβ40,[5],no differences
same,Aβ42,[5],no differences
same,Total tau,[5],no differences
same,p‐tau181,[5],no differences
same,CSF DOPAC level,"[6]; CSF, Figure 2E",no statistically significant difference
same,CSF HVA level,"[6]; CSF, Figure 2F",no statistically significant difference
same,Plasma DOPAC level,"[6]; plasma, Figure 2G",significantly reduced
same,Plasma HVA level,"[6]; plasma, Figure 2H",significantly reduced
same,Tmax in previous studies,[7]; between 0 and 24 hours,around 6 hours
same,AUC0‐24,[7]; [17],2190 ± 661 ng/h/mL
same,Tmax,[7]; [17],3.50 (2.00–6.00) hrs
same,Prolongation of QTc intervals,[8],no prolongation of QTc intervals
same,Serious adverse events (SAEs),[8],no serious adverse events
same,Total dropped out,"[8]; DLB, N = 13, number (%)",0 (0%)
same,"Adverse event: Dizziness, number of events (%)",[8]; N = 13,1 (7.7%)
same,"Adverse event: Falls, number of events (%)",[8]; N = 13,3 (23.1%)
same,"Adverse event: Flu, number of events (%)",[8]; N = 13,0 (0%)
same,"Adverse event: Impaction, number of events (%)",[8]; N = 13,0 (0%)
same,"Adverse event: Liver transaminases, number of events (%)",[8]; N = 13,1 (7.7%)
same,"Adverse event: Pain, number of events (%)",[8]; N = 13,3 (23.1%)
same,"Adverse event: Post‐lumbar puncture headache, number of events (%)",[8]; N = 13,1 (7.7%)
same,"Adverse event: Upper respiratory infection, number of events (%)",[8]; N = 13,0 (0%)
same,"Adverse event: Urinary incontinence, number of events (%)",[8]; N = 13,1 (7.7%)
same,"Adverse event: Urinary tract infection, number of events (%)",[8]; N = 13,1 (7.7%)
same,Total number of adverse events (AEs),"[8]; N = 13, 9 in placebo, P = 0.68",11
same,CSF alpha‐synuclein level,"[9]; CSF, Figure 2I",significantly reduced
same,CSF:plasma of alpha‐synuclein,[9]; Figure 2K,reduced
same,CSF p‐Src,"[10]; CSF, Figure 2D",could not demonstrate differences
same,Plasma active Src phosphorylated at Tyr416,"[10]; plasma, Figure 2C",significantly reduced
same,"Increase of plasma exposure (AUC0‐4), multiple doses compared to a single dose",[11]; [18],~3 fold
same,"Increase of plasma level (Cmax), multiple doses compared to a single dose",[11]; [18],more than 2 fold
same,Tmax,"[11]; oral, Tmax in the current study, between 0 and 4 hours, current study",3 to 4 h
same,AUC,"[11]; po, 100 mg, multiple oral doses 100 mg once daily, 12 weeks",73.1 ng·h/mL and 0.138 µM·h
same,AUC,"[11]; po, 100 mg, single oral dose 100 mg",25 ng·h/mL and 0.0479 µM·h
same,Cmax,"[11]; po, 100 mg, multiple oral doses 100 mg once daily, 12 weeks, n = 13",29.9 ng/mL and 56.4 nM
same,Cmax,"[11]; po, 100 mg, single oral dose 100 mg, n = 9",13.5 ng/mL and 25.5 nM
same,Tmax,"[11]; po, 100 mg, Tmax, multiple oral doses 100 mg once daily, 12 weeks",4 h
same,Tmax,"[11]; po, 100 mg, Tmax, single oral dose 100 mg, sampling 0 to 4 hours",3 h
same,AUC,"[11]; po, 200 mg, single oral dose 200 mg",36.9 ng·h/mL and 0.0696 µM·h
same,Cmax,"[11]; po, 200 mg, single oral dose 200 mg, n = 9",19.6 ng/mL and 37 nM
same,Alzheimer's Disease Assessment Scale–Cognitive subscale (ADAS‐Cog),[12],"−0.66 (−4.67, 3.33)"
same,Clinician Assessment of Fluctuation (CAF),[12],"1 (−2,3)"
same,Irritability and Apathy Scale (IAS)‐_Participant_APATHY,[12],"0 (−3, 4)"
same,Irritability and Apathy Scale (IAS)‐_Participant_IRRITABILITY,[12],"0 (−2, 3)"
same,Irritability and Apathy Scale (IAS)‐_Partner_APATHY,[12],"−1 (−4, 2)"
same,Irritability and Apathy Scale (IAS)‐_Partner_IRRITABILITY,[12],"1 (−1, 4)"
same,Montreal Cognitive Assessment (MoCA),[12],"0 (−1, 2)"
same,Neuropsychiatric Inventory (NPI) frequency x severity,[12],"0 (−8, 9)"
same,Neuropsychiatric Inventory (NPI)_Caregiver Distress,[12],"2 (−1, 6)"
same,Problem Behaviours Assessment (PBA),[12],"1 (−14, 10)"
same,Timed Up and Go,[12],"0 (−3, 2)"
same,Unified Parkinson's Disease Rating Scale (Activities of Daily Living)‐Part II,[12],"−1 (−3, 2)"
same,Unified Parkinson's Disease Rating Scale (Motor)‐Part III,[12],"0 (−4, 4)"
same,Unified Parkinson's Disease Rating Scale (SUM Part II+III),[12],"−1 (−6, 5)"
same,Unified Parkinson's Disease Rating Scale (UPDRS‐Cognition)‐Part I,[12],"0 (−2, 1)"
same,Unified Parkinson's Disease Rating Scale (total Part I+III),[12],"−2 (−7, 6)"
